Most compounds without a hit are left out; they make up all but 1.3% or so of the library.
HKDC1 inh: blocks human hexokinase HKDC1 activity; Q2TB90; recombinant HKDC1, G6PDH/diaphorase resazurin coupled fluorescence; inhibition, % at 20 µM; 340,000 compounds, 0.16% hits;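 active = inhibition above about 35% when tested at 20 µM, limit read from the data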;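 note: plate controls were DMSO wells with enzyme for no effect and DMSO wells lacking enzyme for full effect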
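Test system: Recombinant HKDC1 (HK5) hexokinase enzyme, produced in-house | Input: HKDC1 at 5 µg/mL | Buffer or medium: Tris pH 8.0 buffer with MgCl2, Tween-20, BSA, BME | Schedule: 90 min reaction incubation at room temperature, dark | Technique: Resazurin-to-resorufin fluorescence via G6PDH and diaphorase coupling, 525/613 nm | Controls: DMSO wells with and without enzyme mix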
Tb hexokinase: blocks Trypanosoma brucei hexokinase 1 activity; recombinant TbHK1, G6PDH-coupled NADH A340; inhibition, % at 10 µM; 220,000 compounds, 0.11% hits; AID 1430;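 active = inhibition of 50% or more in the single-dose primary screen; inactive = inhibition below 50%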
PfG6PD inh: PfG6PD (Plasmodium falciparum) enzyme inhibition; PfGluPho enzyme, NADPH resazurin-diaphorase fluorescence; inhibition, % at 20 µM; 350,000 compounds, 0.78% hits; AID 504690;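 active = inhibition reaching at least a set limit at 20 µM in the primary screen, cut at about 59% in these data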;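 note: 0% = DMSO wells with substrate and 100% = DMSO wells lacking glucose-6-phosphate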
Diaph inh CS: inhibits diaphorase or chemically oxidizes, flagging diaphorase assay artifacts; 190,000 compounds, 0.69% hits; diaphorase resazurin-to-resorufin fluorescence, NADH, 16 min; bacterial (C. kluyveri) enzyme, not human; inhibition, % at 20 µM;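 active = primary screen inhibition at 20 µM above a set limit, cut at about 50% in these data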;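 note: plate controls were DMSO with full reaction for no effect and wells lacking NADH for full effect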
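System: Diaphorase enzyme from Clostridium kluyveri | Amount: Enzyme working solution with 0.14 U/mL diaphorase | Benchmarks: No-NADH positive control and DMSO neutral control | Signal: Fluorescence of resorufin formed from resazurin, Ex 544/Em 590 nm | Schedule: 16-min room-temperature incubation before reading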
G6PDH CS: counter-screen for G6PDH assay hits: L. mesenteroides G6PDH inhibition; AID 1020; 200,000 compounds, 0.12% hits; Purified L. mesenteroides G6PDH, diaphorase/resazurin coupled fluorescence, 45 min; inhibition, % at 5 µM; in the data active = inhibition above about 50%
PfG6PD confirm: confirmation of Plasmodium falciparum G6PD inhibitors. shares compounds with PfG6PD inh. recombinant PfGluPho, NADPH-diaphorase-resazurin fluorescence. inhibition, % at 20 µM. AID 504753. 2,400 compounds, 34% hits;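 active = inhibition of at least 50% at 20 µM in any single replicate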;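 note: 0% = DMSO with substrate and 100% = DMSO lacking glucose-6-phosphate substrate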
Diaph ctr 10uM: counter-screen for P. falciparum G6PD inhibitors: diaphorase inhibitors, oxidizers; shares compounds with PfG6PD inh; diaphorase-coupled resazurin reduction, fluorescence, NADPH 10 uM; inhibition, % at 20 µM; 820 compounds, 39% hits;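 active = average inhibition reaching 50% or more with the compound at 20 µM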;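 note: resorufin red fluorescence formed as diaphorase reduces resazurin using NADPH; 0% = DMSO with enzyme and 100% = DMSO without enzyme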
Diaphorase 30uM: diaphorase inhibition or oxidation at 30 uM NADPH. Diaphorase/resazurin coupled assay, resorufin fluorescence. inhibition, % at 20 µM. 820 compounds, 29% hits. shares compounds with PfG6PD inh;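 active = inhibition averaging 50% or more, tested at 20 µM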;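 note: 0% = DMSO with enzyme and 100% = DMSO wells lacking diaphorase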
An asterisk follows results filed as active.

For COC(=O)c1cc2n(n1)CCN(Cc1ccc(C)cc1)C2=O the results were HKDC1 inh -5, Tb hexokinase 0, PfG6PD inh -10, Diaph inh CS 12 and G6PDH CS -8.
Screening COCCOCCn1c(CCCO)nc2ccccc21 returned HKDC1 inh -6, Tb hexokinase 2, PfG6PD inh 7, Diaph inh CS 4 and G6PDH CS 1.
Screening Cc1ccc(CSCC(=O)N/N=C/c2sccc2C)cc1 returned HKDC1 inh -2, Tb hexokinase -15, PfG6PD inh 78*, Diaph inh CS 15, G6PDH CS 2, PfG6PD confirm 52*, Diaph ctr 10uM 63* and Diaphorase 30uM 54*.
`c1cc(Nc2cccc3nccnc23)c2nccnc2c1` gave HKDC1 inh 3, Tb hexokinase -10, PfG6PD inh 13, Diaph inh CS 24 and G6PDH CS 17.
`C=CC(COCc1ccccc1)N([C@@H](Cc1ccccc1)C(=O)OC)S(=O)(=O)c1ccccc1Br` (some centres undefined) gave HKDC1 inh 0 and PfG6PD inh 11.
For O=c1c2ccccc2sc2ccc(C#CC3(O)CCCCC3)cc12 the results were HKDC1 inh 7 and PfG6PD inh 46.
`Cc1nc(-c2cc(C#N)c(=O)[nH]c2C)cs1` gave HKDC1 inh 8, Tb hexokinase -33 and PfG6PD inh 7.
`COc1ccc(OC)c(C2=Nn3c(nnc3-c3ccncc3)SC2)c1` gave HKDC1 inh -2 and PfG6PD inh -1.
O=C1NC(Cc2ccccc2)C(=O)N1Cc1ccccc1 (centres undefined) was read as HKDC1 inh -5 and PfG6PD inh 0.
For C=CCn1c2ccccc2c(=O)c2cc(C#CC3(O)CCCCC3)ccc21 the results were HKDC1 inh 2, PfG6PD inh 104*, PfG6PD confirm 55*, Diaph ctr 10uM 70* and Diaphorase 30uM 54*.
NC(=S)N/N=C\c1c2ccccc2cc2ccccc12 was read as HKDC1 inh -2, Tb hexokinase -4, PfG6PD inh 11, Diaph inh CS 20 and G6PDH CS -17.
For Cc1cc(C)nc(NC(N)=NCCc2ccccc2)n1 the results were HKDC1 inh -4, PfG6PD inh 79*, PfG6PD confirm 51*, Diaph ctr 10uM 49 and Diaphorase 30uM 48.
Cc1ccc(NC(=O)CCCn2nc(C)c3c(C)n(-c4ccccc4)nc3c2=O)cc1C was read as HKDC1 inh 2, PfG6PD inh 64* and PfG6PD confirm 27.
`Cn1c(NN)nc2sc3c(c2c1=O)CC(C)(C)OC3` gave HKDC1 inh -15, Tb hexokinase 14, PfG6PD inh 65*, Diaph inh CS 9, G6PDH CS 12 and PfG6PD confirm 34.
`Cc1cc(C(=O)Cn2nnc3ccccc3c2=O)c(C)n1-c1ccccc1F` gave HKDC1 inh 8, Tb hexokinase 8, PfG6PD inh 65*, Diaph inh CS 19, G6PDH CS 0 and PfG6PD confirm 19.
Screening Cc1cc2c([nH]c3ccccc32)c(C)n1 returned HKDC1 inh 1 and PfG6PD inh 3.
For O=C(CNC(=O)c1cccs1)NCCc1ccco1 the results were HKDC1 inh -1 and PfG6PD inh -10.
Screening CC(C)OP(=O)(c1ccc(N(C)C)cc1)C(O)c1ccc(N(C)C)cc1 (centres undefined) returned HKDC1 inh -1, PfG6PD inh 68* and PfG6PD confirm 8.
CCN(CC)C(=O)CSc1nc2c(sc(=S)n2-c2ccccc2)c(=O)n1-c1ccc(OC)cc1OC was read as HKDC1 inh -2, PfG6PD inh 79* and PfG6PD confirm 39.
CCOc1cc(/C=N/Nc2nnc(C)n2N)ccc1O was read as HKDC1 inh 7, PfG6PD inh 59* and PfG6PD confirm 48.
For O=C(CSc1nc2ccc(Cl)cc2[nH]1)NC1CCCc2ccccc21 (centres undefined) the results were HKDC1 inh 6, Tb hexokinase -3, PfG6PD inh 107*, Diaph inh CS 10, G6PDH CS -9, PfG6PD confirm 55*, Diaph ctr 10uM 42 and Diaphorase 30uM 34.
`COCCn1c(=S)[nH]c2cc(C(=O)N3CCN(c4ccc(F)cc4)CC3)ccc2c1=O` gave HKDC1 inh 12, Tb hexokinase -2, PfG6PD inh -10, Diaph inh CS 14 and G6PDH CS 0.
Nc1[nH]n(-c2ccccc2)c(=O)c1N=Nc1ccccc1 was read as HKDC1 inh -3, Tb hexokinase -3 and PfG6PD inh 7.
Screening CCOC(=O)C1C(=O)NC(SCC(=O)Nc2nccs2)=C(C#N)C1c1ccccc1OCC (centres undefined) returned HKDC1 inh -22, Tb hexokinase -4, PfG6PD inh 70*, Diaph inh CS 8, G6PDH CS -4 and PfG6PD confirm 31.
`CSc1cnn(Cc2ccccc2)c(=O)c1SCc1ccccc1` gave HKDC1 inh -4, Tb hexokinase 3, PfG6PD inh 66*, Diaph inh CS 17, G6PDH CS -3 and PfG6PD confirm -6.
`O=S(=O)(c1ccc(Br)cc1Cl)N1CCCN(c2ccc(C(F)(F)F)cn2)CC1` gave HKDC1 inh -1 and PfG6PD inh 36.
Screening CCOc1ccccc1-n1c(=S)sc2c(=O)n(-c3ccc(F)cc3)c(SCC(=O)O)nc21 returned HKDC1 inh 5, PfG6PD inh 69* and PfG6PD confirm 17.
Screening CCCCC(=O)Nc1nc(-c2ccc(S(=O)(=O)N3CCOCC3)cc2)cs1 returned HKDC1 inh -2 and PfG6PD inh 34.
Screening COC1CC(C)C(OC)c2cc(O)cc(c2O)NC(=O)C(C)=CC=CC(C)C(OC(N)=O)C(C)=CC(C)C1OC (centres undefined) returned HKDC1 inh 17, PfG6PD inh 105*, PfG6PD confirm 106*, Diaph ctr 10uM 82* and Diaphorase 30uM 82*.
CN1CCN(C2=C(Cl)C(=O)N(C3CCCCC3)C2=O)CC1 was read as HKDC1 inh 4, Tb hexokinase 3, PfG6PD inh -10, Diaph inh CS 20 and G6PDH CS 0.
`COc1ccc([N+](=O)[O-])cc1COc1cc(C)cc2oc(=O)cc(-c3ccccc3)c12` gave HKDC1 inh 5, Tb hexokinase -9, PfG6PD inh 86*, Diaph inh CS 10, G6PDH CS 4 and PfG6PD confirm 28.
`CC1(C)CC2(CC(c3ccc(F)cc3)c3ccc(O)cc3O2)NC(=S)N1` (centres undefined) gave HKDC1 inh -4, Tb hexokinase -10 and PfG6PD inh 9.
For CN1CCc2cccc3c2[C@@H]1Cc1ccc(O)c(O)c1-3 the results were HKDC1 inh 10, Tb hexokinase 3, PfG6PD inh 89*, Diaph inh CS 69*, G6PDH CS 40, PfG6PD confirm 86*, Diaph ctr 10uM 10 and Diaphorase 30uM 6.
For CCOC(=O)C1CCN(C(=O)Nc2ccc3c(c2)nc(C)n3C)CC1 the results were HKDC1 inh -1, Tb hexokinase -2, PfG6PD inh -15, Diaph inh CS 8 and G6PDH CS 13.
For CS(=O)(=O)c1ccccc1C(=O)N(CCc1ccccc1)Cc1ccccc1 the results were HKDC1 inh -4 and PfG6PD inh -1.
Screening CC1CN(C(=O)c2ccc(COc3ccccc3Br)o2)CC(C)O1 (centres undefined) returned HKDC1 inh -7, Tb hexokinase 4, PfG6PD inh -11, Diaph inh CS 5 and G6PDH CS 9.
`Oc1ccccc1N=Cc1c(O)ccc2ccccc12` gave HKDC1 inh 10, Tb hexokinase 5 and PfG6PD inh 7.

Source: PubChem BioAssay (several laboratories)
